ARFGAP1 inhibitor: inhibitors of rat ARFGAP1 | Q62848 | Arfgap1-stimulated ARF1 GTP hydrolysis, GDP FP detection | inhibition, % at 16.5 µM | 0.26% of 360,000 active | AID 651572;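 active means inhibition above a per-plate limit, mean inhibition of low control wells plus 3 SD, cut at about 25% in these data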;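 further: 0% = DMSO wells with enzyme and 100% = wells lacking Arfgap1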
Target sequence (Q62848 1-136 limits assumed): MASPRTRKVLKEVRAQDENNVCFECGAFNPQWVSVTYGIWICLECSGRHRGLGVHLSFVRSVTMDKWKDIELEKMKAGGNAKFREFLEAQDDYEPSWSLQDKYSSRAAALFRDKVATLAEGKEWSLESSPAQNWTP
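Repeats: one replicate per compound; assay system: rat Arfgap1 catalytic domain, aa 1-136; times: enzyme reaction 120 min at 25 °C after 20 min preincubation; detection: FP of antibody-bound GDP Alexa 633 tracer, ex 620/em 688 nm; benchmarks: high control wells lacking Arfgap1, low control full reaction with DMSO; reagent: human ARF1(Δ1-17)-GTP substrate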
APOBEC3A inh: inhibitors of human APOBEC3A DNA deaminase | P31941 | recombinant A3A, FAM/TAMRA ssDNA deamination fluorescence | inhibition, % at 20 µM | 0.41% of 330,000 active;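 active means at least 40% inhibition at 20 µM here, with at most 30% in a related deaminase screen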;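 further: plate controls were A3A with DMSO for no effect and wells lacking A3A enzyme for full effect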
Target sequence (P31941 whole entry, looked up): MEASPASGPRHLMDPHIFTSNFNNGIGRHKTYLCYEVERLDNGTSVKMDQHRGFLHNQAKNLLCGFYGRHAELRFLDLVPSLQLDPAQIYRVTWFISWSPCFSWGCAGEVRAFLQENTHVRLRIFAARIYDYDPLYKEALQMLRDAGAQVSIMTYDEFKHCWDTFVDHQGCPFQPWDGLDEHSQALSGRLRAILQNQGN
A3G deaminase: APOBEC3G (human) deaminase inhibition | inhibition, % at 20 µM | Q9HC16 | recombinant A3G, ssDNA deamination FAM/TAMRA fluorescence | 0.28% of 330,000 active | AID 493012;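 active means inhibition of at least 40% at 20 µM, with no more than 30% in the related APOBEC3A deaminase screen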;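 further: plate controls were DMSO wells with A3G for no effect and wells lacking A3G enzyme for full effect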
Statin myotox sup: protects C2C12 myotubes from simvastatin toxicity; rescue of ATP level, % at 7.49 µM; ATP luminescence, 48 h; scaled: DMSO 0, geranylgeraniol control 100; 0.78% of 330,000 active;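 active means mean ATP rescue above about 67%, or every replicate alone reaching that limit, limit read from the data, passing the limit was not always enough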;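 further: myotubes were challenged with 10 µM simvastatin during compound exposure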
Mot1-301 SUMO: SUMOylation pathway inhibition by Mot1-301 growth rescue. S. cerevisiae Mot1-301 growth rescue, ATP luminescence, 38.5C; percent above DMSO median, 100 means doubled. growth rescue, % at 18.8 µM. 1% of 320,000 active;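 active means every valid replicate shows activation above 250% relative to neutral control wells; inactive means the rest, any valid replicate at or below 250%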;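 further: OY570 slx delta 5 strain wells were the positive control but not used for scaling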
ASAP1 GAP inh: blocks human ASAP1-stimulated Arf1 GTP hydrolysis | inhibition, % at 16.5 µM | Q9ULH1 | GDP FP detection | 0.19% of 360,000 active | AID 624377; in the data active means inhibition above about 25%;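 further: 0% = vehicle with enzyme and substrate and 100% = no enzyme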
Target sequence (Q9ULH1 325-724 limits assumed): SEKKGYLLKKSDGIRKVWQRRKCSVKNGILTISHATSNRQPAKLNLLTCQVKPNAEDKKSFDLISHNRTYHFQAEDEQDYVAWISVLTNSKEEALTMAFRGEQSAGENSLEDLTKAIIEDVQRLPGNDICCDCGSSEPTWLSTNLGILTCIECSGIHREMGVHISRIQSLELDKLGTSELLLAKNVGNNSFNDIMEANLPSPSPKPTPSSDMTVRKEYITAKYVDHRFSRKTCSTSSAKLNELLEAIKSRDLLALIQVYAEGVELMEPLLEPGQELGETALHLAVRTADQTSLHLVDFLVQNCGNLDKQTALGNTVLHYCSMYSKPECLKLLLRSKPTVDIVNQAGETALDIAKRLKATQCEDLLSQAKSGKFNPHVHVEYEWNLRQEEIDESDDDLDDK
Active calls of the source: *; / = no result shown; + = active, no number. Only some compounds are listed: those with a hit (about 2.1% of all), similar ones and a draw of the others.

SMILES | ARFGAP1 inhibitor | APOBEC3A inh | A3G deaminase | Statin myotox sup | Mot1-301 SUMO | ASAP1 GAP inh
C[C@@H]1CN([C@@H](C)CO)C(=O)c2cccc(NS(=O)(=O)c3ccccc3)c2O[C@@H]1CN(C)Cc1ccc(Oc2ccccc2)cc1 | / | / | / | 10.5 | / | /
O=C(NCC1CCCCC1)[C@@H]1[C@@H](CO)[C@@H]2Cn3c(cccc3=O)[C@H]1N2C(=O)c1cccnc1 | / | / | / | 8.2 | / | /
CC1CCCCC1NC(=O)CCNC(=O)N1CC(=O)Nc2ccccc21 (stereo not given) | -10.2 | 2.6 | 0.0 | 119.1* | -3.2 | -7.0
COCCCNCCCCOc1ccc(Br)cc1Cl | -10.1 | 1.2 | -9.3 | 6.9 | 280.0* | -8.3
CCn1c(SCc2nc3ccccc3nc2C)nnc1-c1cccs1 | 9.8 | -7.2 | -14.3 | 4.4 | 10.2 | -2.0
Cc1ccc(S(=O)(=O)N[C@@H]2CC[C@@H](CCNC(=O)c3ccccc3F)O[C@@H]2CO)cc1 | / | / | / | 7.0 | / | /
O=C(NC1CCCCC1)c1ccc([N+](=O)[O-])o1 | / | -4.2 | -0.6 | 69.4* | 107.7 | /
CO[C@H]1CN(C)C(=O)c2ccc(NC(=O)C3CCCC3)cc2OC[C@H](C)N(C)C[C@H]1C | / | / | / | -19.3 | / | /
CS(=O)(=O)Nc1ccc2c(c1)[C@@H]1C[C@H](CC(=O)NCc3ccc(Oc4ccccc4)cc3)O[C@@H](CO)[C@@H]1O2 | / | / | / | -11.0 | / | /
Cc1cccc(C(=O)N2CCc3cc(-c4nc(NC(=O)Cn5nnc6ccccc6c5=O)sc4C)ccc32)c1 | / | -3.3 | -9.0 | / | 378.3* | /
CCC(CO)N=CC1=C(O)CC(C)(C)CC1=O (stereo not given) | -9.5 | -2.1 | -5.6 | -1.4 | 0.5 | 2.9
CC(c1nnnn1C1CCCCC1)N(Cc1ccccc1)Cc1cccnc1 (stereo not given) | -8.3 | -4.4 | -4.3 | -12.6 | 278.4* | 5.7
CN(C)CC(=O)Nc1ccc2c(c1)[C@@H]1C[C@@H](CC(=O)N(C)C)O[C@H](CO)[C@@H]1O2 | / | / | / | -6.9 | / | /
O=C(c1ccncc1)N1C[C@@H]2[C@H](c3ccccc31)[C@@H](CO)N2C(=O)Nc1ccccc1Cl | / | / | / | -27.8 | / | /
CC(=O)Nc1ccc(S(=O)(=O)N2CCN(c3nc(NC4CCCC4)c4ccccc4n3)CC2)cc1 | 39.4* | 2.0 | -3.6 | / | -18.3 | 17.6
C[C@H](CO)N1C[C@H](C)[C@@H](CN(C)C(=O)Oc2ccccc2)OCc2ccccc2-c2ccccc2C1=O | / | / | / | -14.9 | / | /
COc1ccc(CNc2ccccc2)cc1Br | 8.1 | -4.2 | 1.1 | 17.3 | -16.6 | -5.3
Cc1ccc([C@@H]2CC=C(C(=O)O)[C@H](c3cccc(F)c3)N2S(=O)(=O)c2ccccc2C)cc1 | -27.4 | -6.2 | -8.0 | -4.2 | 279.6* | -4.3
CC(Cc1ccccc1)N/C=C1\CC(=O)NC1=O (stereo not given) | 4.0 | -2.4 | -1.6 | 79.7* | -9.5 | -1.5
CO[C@H]1CN(C)C(=O)c2ccc(NC(C)=O)cc2OC[C@@H](C)N(C(=O)Cc2ccccn2)C[C@@H]1C | / | / | / | -3.1 | / | /
Cc1cc2[nH]c(=O)c(=O)[nH]c2cc1S(=O)(=O)N1CCN(c2ccccc2)CC1 | 4.0 | -0.5 | -12.0 | 6.9 | 18.5 | -6.4
CCCCCCCCOc1ccc(C(=O)O)cc1 | -6.5 | 1.1 | -2.5 | -10.9 | 80.3 | -1.2
COn1c(-c2ccccc2)nc2c1CCc1c-2no[n+]1[O-] | -6.5 | -3.8 | -4.9 | 88.9* | 3.7 | -6.2
CC(c1nc2ccccc2c(=O)[nH]1)N1CCN(C)CC1 (stereo not given) | 11.7 | -0.4 | -2.6 | 117.0* | 8.1 | 10.9
CC(=O)Nc1nc2ccc(NC(=O)c3ccco3)cc2s1 | 1.6 | -3.7 | -6.1 | -27.8 | -26.3 | -0.1
SMILES | ARFGAP1 inhibitor | APOBEC3A inh | A3G deaminase | Statin myotox sup | Mot1-301 SUMO | ASAP1 GAP inh
O=C(CSc1ccc(Cl)cc1)N1N=CCC1c1ccccc1 (stereo not given) | 3.0 | 0.0 | -3.4 | / | 7.7 | -3.6
COc1ccc(NC(=O)N(C)C[C@H]2Oc3ccc(NS(=O)(=O)c4ccc(OC)cc4)cc3C(=O)N([C@@H](C)CO)C[C@H]2C)cc1 | / | / | / | 73.2* | / | /
CCN1[C@@H]2c3ccc(-c4cccc(F)c4)c(=O)n3C[C@@H]2[C@@H](CO)[C@@H]1C(=O)N[C@@H](C)c1ccccc1 | / | / | / | 21.0 | / | /
Cc1ccc(NC(=O)CCNS(=O)(=O)c2ccc3[nH]c(=O)oc3c2)cc1F | -9.5 | -2.9 | -8.9 | 111.1* | -10.7 | 5.5
Cc1sc2nc(SCC(=O)NCc3ccco3)n(Cc3ccccc3)c(=O)c2c1C | -3.8 | 2.4 | -0.7 | 113.6* | -6.7 | -4.9
COc1ccc(-c2n[nH]c(C)c2-c2cc(OC)ccc2O)cc1 | -1.4 | -1.9 | -3.6 | 134.0* | -5.6 | 4.4
CO[C@H]1CN(C)C(=O)c2cc(NC(=O)NC(C)C)ccc2OC[C@@H](C)N(CCC(F)(F)F)C[C@@H]1C | / | / | / | 4.7 | / | /
O=C(/C(=C\c1ccccc1)c1nc2ccccc2[nH]1)c1ccc(Cl)cc1 | -0.5 | -3.9 | -12.1 | / | + | 11.0
COc1ccc(Cn2c(CCC(=O)N3CCN(c4ccccn4)CC3)nc3ncccc3c2=O)cc1 | -2.3 | / | / | 87.6* | / | 4.3
C[C@H]1CN([C@@H](C)CO)C(=O)c2cccc(N(C)C)c2O[C@@H]1CN(C)Cc1ccc(Cl)c(Cl)c1 | / | / | / | 94.7* | / | /
O=C1/C(=C/c2ccco2)Oc2c1ccc(O)c2CN1CCCCC1 | 3.3 | 86.4 | 72.1 | / | 4.3 | 8.1
C=C(C)C(=O)OCCCCCCOc1ccc(C(=O)O)cc1 | -6.0 | 23.1 | 33.0 | 97.0* | -10.2 | 6.2
CC(C)(C)NC(=O)NC(=O)CN1C(=O)NC(C)(c2ccccc2)C1=O (stereo not given) | -14.5 | -1.5 | -5.5 | -0.6 | -10.9 | 1.1
CC1(OC(=O)CCc2ccccc2)C(=O)C=C2C=C(c3ccc(C#N)cc3)N(c3ccccc3)C=C2C1=O (stereo not given) | 5.4 | -4.2 | -14.4 | 0.5 | 10.8 | -2.7
CCOc1ccc(-c2nc(CSCC(=O)NCc3ccco3)c(C)o2)cc1 | 6.4 | 0.1 | 0.8 | 110.9* | 4.4 | -6.7
Cc1oc(C(C)(C)C)cc1C(=O)Nc1ccc2c(c1)OCCO2 | 4.2 | -0.7 | -1.8 | 94.8* | 143.1 | -12.1
C[C@@H]1CN([C@H](C)CO)C(=O)Cc2cc(NC(=O)CCCCCC(=O)Nc3ccccc3N)ccc2O[C@H]1CN(C)Cc1ccccc1 | / | / | / | 38.7 | / | /
CN1C(=O)c2cc(NC(=O)Cc3ccccc3)ccc2OC[C@H]2O[C@@H](CC(=O)O)CC[C@H]21 | / | / | / | 10.3 | / | /

Compound activity (PubChem)
